According to ChEMBL document CHEMBL1131449, “4-(trans-4-Methylcyclohexyl)-4-oxobutyric acid (JTT-608). A new class of antidiabetic agent” (1998):
Activity calls are given as the source filed them. The rule behind the calls is not given here.

Experiments:
Rattus norvegicus [1] = assay: Percent decrease of hyperglycemia at 30 min after glucose loading(1 g/kg ip) relative to vehicle control in rats at dose 100 mg/kg po; type: functional, organism-based; set-up: dose 100 mg/kg
Method in brief: (§1)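 Normal rats, groups of four to six, fasted 16 h. Glucose given 1 g/kg ip, with oral vehicle or compound. Tail-vein blood glucose measured by the hexokinase method. Value is % reduction of hyperglycemia 30 min after the glucose load versus vehicle control. Dunnett's two-tailed test used.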

Rattus norvegicus [2] = assay: Percent decrease of hyperglycemia at 30 min after glucose loading(1 g/kg ip) relative to vehicle control in rats at dose 10 mg/kg po; type: functional, organism-based; set-up: dose 10 mg/kg; method in brief: as §1
Rattus norvegicus [3] = assay: Percent decrease of hyperglycemia at 30 min after glucose loading(1 g/kg ip) relative to vehicle control in rats at dose 30 mg/kg po.; type: functional; set-up: scale not given: the % may be the effect or the level left; method in brief: as §1
Rattus norvegicus [4] = assay: Hypoglycemic activity in fasting rats at a dose of 30 mg/kg po; type: functional, organism-based; set-up: dose 30 mg/kg
Method in brief: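 Normal rats, groups of four or five, fasted 16 h, then given vehicle or compound by mouth. Tail-vein blood sampled over 4 h for glucose (hexokinase method) and insulin (two-antibody radioimmunoassay). Comparison to vehicle control by Dunnett's two-tailed test.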

Rattus norvegicus [5] = assay: Percent decrease of hyperglycemia at 30 min after glucose loading(1 g/kg ip) relative to vehicle control in rats at dose 100 mg/kg po.; type: functional; set-up: scale not given: the % may be the effect or the level left; method in brief: as §1
Rattus norvegicus [6] = assay: Percent decrease of hyperglycemia at 30 min after glucose loading(1 g/kg ip) relative to vehicle control in rats at dose 30 mg/kg po; type: functional, organism-based; set-up: dose 30 mg/kg; method in brief: as §1
Rattus norvegicus [7] = assay: Percent decrease of hyperglycemia at 30 min after glucose loading(1 g/kg ip) relative to vehicle control in rats at dose 1 mg/kg po; type: functional, organism-based; set-up: dose 1 mg/kg; method in brief: as §1
Rattus norvegicus [8] = assay: Percent decrease of hyperglycemia at 30 min after glucose loading(1 g/kg ip) relative to vehicle control in rats at dose 10 mg/kg po.; type: functional; set-up: scale not given: the % may be the effect or the level left; method in brief: as §1
Rattus norvegicus [9] = assay: Percent decrease of hyperglycemia at 30 min after glucose loading(1 g/kg ip) relative to vehicle control in rats at dose 3 mg/kg po.; type: functional; set-up: scale not given: the % may be the effect or the level left; method in brief: as §1

Q: Which Effect (Rattus norvegicus [1]) does the source give for `C[C@H]1CC[C@H](C(=O)NCC(=O)O)CC1` here?
A: inactive

Q: For `C[C@H]1CC[C@@H](C(=O)CCC(=O)O)CC1`, which Effect (Rattus norvegicus [2]) is on record?
A: inactive

Q: And the Effect (Rattus norvegicus [3])?
A: 32%

Q: What about the Effect (Rattus norvegicus [4]) of the same molecule?
A: inactive

Q: What about the Effect (Rattus norvegicus [5]) of the same molecule?
A: 44%

Q: What does the source list for `C[C@H]1CC[C@H](C(=O)CCC(N)=O)CC1`?
A: Effect (Rattus norvegicus [2]): inactive; Effect (Rattus norvegicus [3]): 27%; Effect (Rattus norvegicus [4]): inactive; Effect (Rattus norvegicus [5]): 47%

Q: `C[C@H]1CC[C@H]([S+]([O-])CCC(=O)O)CC1` (some centres undefined) was tested. Which Effect (Rattus norvegicus [1]) did it give?
A: inactive

Q: For `O=C(O)CCC(=O)C1CCCCCC1`, which Effect (Rattus norvegicus [1]) is on record?
A: inactive

Q: What does the source list for `CC1CCCC(C(=O)CCC(=O)O)C1` (centres undefined)?
A: Effect (Rattus norvegicus [6]): inactive; Effect (Rattus norvegicus [5]): 37%

Q: For `CC[C@H]1CC[C@H](C(=O)CCC(=O)O)CC1`, which Effect (Rattus norvegicus [1]) is on record?
A: inactive

Q: How did the Effect (Rattus norvegicus [1]) turn out when `O=C(O)CCC(=O)C1CCCC1` was run?
A: inactive

Q: How did the Effect (Rattus norvegicus [1]) turn out when `C[C@H]1CC[C@H](C(=O)CCCC(=O)O)CC1` was run?
A: inactive

Q: `C[C@H]1CC[C@H](C(=O)OCC(=O)O)CC1` was tested. Which Effect (Rattus norvegicus [1]) did it give?
A: inactive

Q: `C[C@H]1CC[C@H](S(=O)(=O)CCC(=O)O)CC1` was tested. Which Effect (Rattus norvegicus [1]) did it give?
A: inactive

Q: `CCC[C@H]1CC[C@H](C(=O)CCC(=O)O)CC1` was tested. Which Effect (Rattus norvegicus [1]) did it give?
A: inactive

Q: With `CC1(C)CCC(C(=O)CCC(=O)O)CC1` as the molecule, how does the Effect (Rattus norvegicus [6]) read?
A: inactive

Q: And the Effect (Rattus norvegicus [5])?
A: 34%

Q: What does the source list for `CC1(C(=O)CCC(=O)O)CCCCC1`?
A: Effect (Rattus norvegicus [6]): inactive; Effect (Rattus norvegicus [5]): 28%

Q: Which Effect (Rattus norvegicus [2]) does the source give for `CC(=O)CCC(=O)[C@H]1CC[C@H](C)CC1` here?
A: inactive

Q: And the Effect (Rattus norvegicus [3])?
A: 30%

Q: What about the Effect (Rattus norvegicus [4]) of the same molecule?
A: inactive

Q: What about the Effect (Rattus norvegicus [5]) of the same molecule?
A: 31%

Q: Which Effect (Rattus norvegicus [1]) does the source give for `CC1CCCCC1C(=O)CCC(=O)O` (centres undefined) here?
A: inactive

Q: `O=C(O)CCC(=O)C1CCCCC1` was tested. Which Effect (Rattus norvegicus [2]) did it give?
A: inactive

Q: What about the Effect (Rattus norvegicus [3]) of the same molecule?
A: 27%

Q: What about the Effect (Rattus norvegicus [4]) of the same molecule?
A: inactive

Q: What about the Effect (Rattus norvegicus [5]) of the same molecule?
A: 26%

Q: For `C[C@H]1CC[C@H](CCCC(=O)O)CC1`, which Effect (Rattus norvegicus [1]) is on record?
A: inactive

Q: For `C[C@H]1CC[C@H](C(=O)CCC(=O)O)CC1`, which Effect (Rattus norvegicus [7]) is on record?
A: inactive

Q: And the Effect (Rattus norvegicus [8])?
A: 32%

Q: What about the Effect (Rattus norvegicus [3]) of the same molecule?
A: 41%

Q: And the Effect (Rattus norvegicus [4])?
A: inactive

Q: What about the Effect (Rattus norvegicus [5]) of the same molecule?
A: 65%

Q: And the Effect (Rattus norvegicus [9])?
A: 24%
